Rows were chosen to be rich in hits. Some 1.9% of all compounds tested hit in one or more screens of this group.
Rce1 inh – inhibitors of yeast Ras-converting enzyme. yeast membranes, quenched prenylated peptide cleavage fluorescence. calls only. actives 0.27% (n = 290,000). AID 2563;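 active = fall in fluorescence gain of 50% or more versus controls, with final raw signal at or below 3038400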;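 also: plate controls were neutral control wells for no effect and wells lacking membranes for full effect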
Target sequence (Q03530 whole entry, looked up): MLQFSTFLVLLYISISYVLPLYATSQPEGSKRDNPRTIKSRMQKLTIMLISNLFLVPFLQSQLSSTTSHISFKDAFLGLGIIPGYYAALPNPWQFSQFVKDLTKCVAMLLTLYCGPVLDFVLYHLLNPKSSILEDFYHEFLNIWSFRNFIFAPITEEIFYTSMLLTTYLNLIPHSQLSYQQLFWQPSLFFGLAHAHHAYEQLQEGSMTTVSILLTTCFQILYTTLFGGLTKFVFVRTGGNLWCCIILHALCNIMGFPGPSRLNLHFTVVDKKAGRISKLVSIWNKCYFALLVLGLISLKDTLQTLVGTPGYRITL
TbMetRS inhib – Trypanosoma brucei MetRS inhibition; AID 624268; actives 0.4% (n = 360,000); inhibition, % at 11.9 µM; purified T. brucei MetRS, ATP depletion, Kinase-Glo luminescence;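 active = inhibition above a per-plate cutoff of the control wells' mean inhibition plus 3 SD, cut at about 5.5% in these data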;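 also: 0% = DMSO wells median and 100% = median of wells with control inhibitor compound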
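Dosing: 11.9 µM compound single dose, 0.9% DMSO; Assay system: purified T. brucei MetRS enzyme; Measured by: Kinase-Glo luciferase luminescence reporting remaining unconsumed ATP; Schedule: 15 min plus 2 h at 25 °C.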
core dimer inh – blocks dimerization of HCV core protein | actives 0.33% (n = 300,000) | TR-FRET GST/Flag-core106 dimerization, 1536-well | inhibition, % at 5 µM | AID 1899;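 active = inhibition above the mean of all tested compounds plus 3 SD, set per screening campaign, cut at about 45% in these data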
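System: GST-tagged and Flag-tagged HCV core protein residues 1-106 / Input: core106 proteins, GST 13.5 nM and Flag 17 nM / Buffer or medium: KF-containing HEPES buffer, pH 7.45, DTT, CHAPS, BSA / Probe or stimulus: Eu-anti-GST and XL665-anti-Flag labelled anti-tag antibodies / Schedule: 4 h, 22.5 °C incubation / Technique: TR-FRET 671 and 617 nm emission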
NadD block – NadD (S. aureus) enzyme inhibition; AID 602399; inhibition, % at 20 µM; actives 0.78% (n = 360,000); purified NadD enzyme, colorimetric absorbance read-out; in the data active = inhibition above about 26%
DSG3 Ab inh – human desmoglein-3 autoantibody binding inhibition | P32926 | DSG3-coupled beads, scFv-anti-DSG3-GFP binding, flow cytometry; hits give low values | binding (percent of control), % at 10 µM | actives 0.48% (n = 310,000) | AID 588358;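 active = binding more than 3 SD below its plate's average and above zero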;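 also: hits lower antibody fragment binding to DSG3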
Tb MetRS conf – Trypanosoma brucei MetRS inhibition confirmed; shares compounds with TbMetRS inhib; T. brucei MetRS enzyme, luminescence (ATP depletion); inhibition, % at 11.9 µM; actives 93% (n = 1,400); in the data active = inhibition above about 7%
Jurkat cytotox – counter-screen for T. brucei MetRS inhibitors: Jurkat cell cytotoxicity. shares compounds with TbMetRS inhib. inhibition, % at 8.3 µM. Jurkat cells viability, ATP luminescence. actives 12% (n = 1,400); in the data active = inhibition above about 15%;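 also: 0% = vehicle and 100% = reference inhibitor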
Tb MetRS inh FP – T. brucei MetRS inhibition, orthogonal assay; actives 44% (n = 1,400); shares compounds with TbMetRS inhib; purified T. brucei MetRS, fluorescence polarization; inhibition, % at 11.9 µM; in the data active = inhibition above about 17%;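 also: 0% = vehicle wells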
The depositor's hits bear a star; i = inactive; x = no result given.

SMILES	Rce1 inh	TbMetRS inhib	core dimer inh	NadD block	DSG3 Ab inh	Tb MetRS conf	Jurkat cytotox	Tb MetRS inh FP
Cc1cc(C)c(S(=O)(=O)N2CCCC(C(=O)N3CCCC3)C2)c(C)c1 (configuration not stated)	i	0	-8	-4	115	x	x	x
CC(C)C[C@H]1CNC(=O)C(=O)N1C[C@@H]1CCCN1C[C@H](Cc1ccccc1)N1C[C@H](CC(C)C)N(CCc2ccccc2)C(=O)C1=O	x	-1	x	19	x	x	x	x
CCCCn1c(NC(=O)c2ccc(Br)o2)c(S(=O)(=O)c2ccccc2)c2nc3ccccc3nc21	i	6.0*	17	6	97	11*	1	1
CC1=CC(=O)OC1Cc1ccncc1 (configuration not stated)	i	-1	2	0	105	x	x	x
COC(=O)c1ccc(-n2cncn2)c([N+](=O)[O-])c1	i	16*	-1	-3	102	35*	-5	6
CC(=O)Nc1ccc(N=Cc2c(O)ccc3ccccc23)cc1	i	0	10	0	137	x	x	x
CCCCCCCCCCCCCCCC(=O)OCC1OC(n2ccc(N)nc2=O)C(O)C1O (configuration not stated)	x	-1	x	1	88	x	x	x
CCOc1ccc(-n2nc3c(=O)n(CCN4CCCCC4)nc(C)c3c2C)cc1	i	-1	-6	2	103	x	x	x
Cc1cc(Cl)cc(C)c1OCCCCCn1ccnc1	i	7.8*	9	-3	110	19*	7	10
O=C(O)c1cc(-c2ccc(N3CCOCC3)cc2)nn1-c1ccccc1Cl	i	0	5	-1	100	x	x	x
COc1ccc(NC(=O)c2ccc(-n3cncn3)c([N+](=O)[O-])c2)cc1	i	6.2*	1	0	98	22*	1	8
Nc1ccc(C(=O)C(=O)c2ccc(N)cc2)cc1	i	0	-1	-3	94	x	x	x
O=C(CN(C(=O)CNC(=O)c1ccco1)c1ccc2c(c1)OCCO2)NC1CCCCC1	i	0	1	1	98	x	x	x
COc1cccc(CNC(=O)CSc2nnc3c(n2)[nH]c2ccccc23)c1	x	20*	-10	0	x	64*	5	35*
C#CCOCCOCCOCCNc1nc(N2CCN(C(=O)CCCCCCCCCCNC(=O)[C@@H](CCSC)n3cc(CCO)nn3)CC2)nc(N2CCN(C(=O)CCCCCCCCCCNC(=O)[C@H](CO)n3cc(CCCCCN)nn3)CC2)n1	x	0	6	23	113	x	x	x
COCCNC(=O)c1c(CSc2ccc(Cl)cc2)noc1C(=O)NCc1ccccc1	i	0	-1	4	94	x	x	x
CCSc1nsc(NC(=O)Nc2ccccc2F)n1	i	7.0*	5	-3	101	13*	5	6
O=C(COC(=O)c1ccco1)NCc1ccc2c(c1)OCO2	i	0	0	-3	99	x	x	x
N#Cc1ccccc1CSc1ccc(-c2nc3ccccc3[nH]2)cn1	i	11*	-12	-3	119	24*	12	21*
COc1ccc(/C=C/c2ccc3c(Br)ccc(O)c3n2)cc1	i	-1	0	11	99	x	x	x
CCCCN1C[C@H](CSC)[C@@H](CC(=O)Nc2ccc(Br)cc2)C1=O	x	37*	x	-2	x	54*	8	25*
Cc1ccc(S(=O)(=O)Nc2ccccc2NS(=O)(=O)c2ccc(C)cc2)cc1	x	0	x	7	x	x	x	x
O=C(c1ccc(Cl)cc1)c1c[nH]c(C(=O)NNc2cccc(Cl)n2)c1	i	22*	6	1	100	28*	-7	14
Cc1cccc(NC(=O)CSCC(=O)Nc2ccc(S(=O)(=O)N3CCCCC3)cc2)c1	x	0	x	0	99	x	x	x
COc1ccc(CN(C(=S)Nc2ccccc2)C2CC(=O)N(c3ccc(F)cc3)C2=O)cc1 (configuration not stated)	i	-1	-3	-7	105	x	x	x
SMILES	Rce1 inh	TbMetRS inhib	core dimer inh	NadD block	DSG3 Ab inh	Tb MetRS conf	Jurkat cytotox	Tb MetRS inh FP
Clc1ccc(OCc2nnc(SCc3nnc(-c4ccccc4)o3)o2)c(Cl)c1	i	6.7*	0	-1	89	17*	0	5
OC(COc1ccc(Cl)cc1Cl)Cn1ccnc1 (configuration not stated)	i	6.0*	1	-2	92	14*	-1	4
O=C(c1ccccc1)c1c[nH]c(C(=O)NNc2cccc(Cl)n2)c1	i	0	0	-4	102	x	x	x
O=C(NCC1CCCCC1)c1ccc2nc([C@H]3C[C@H](O)[C@@H](CO)O3)[nH]c2c1	x	0	x	-2	x	x	x	x
O=C(c1ccc(-n2cncn2)c([N+](=O)[O-])c1)N1CCN(c2cccc(Cl)c2)CC1	i	5.8*	0	-7	108	20*	5	6
CN(CC(=O)Nc1ccc(Cl)cc1)C(=O)CCc1c[nH]c2ccccc12	i	34*	6	-16	102	55*	0	23*
CC(=O)Nc1cccc(NC(=O)c2ccc([N+](=O)[O-])cc2Cl)c1	i	1	-1	-3	96	x	x	x
CCc1nnc(NC(=O)CCC(=O)NC2CC2)s1	i	0	5	1	101	x	x	x
S=C(N/N=C/c1cccc2ccccc12)Nc1cccc(Cl)c1	i	5.8*	1	-1	91	0	5	3
COc1ccc2[nH]cc(S(=O)(=O)c3ccc(F)cc3)c(=O)c2c1	i	5	-7	-2	94	x	x	x
COC(=O)CN1C(=O)COc2ccc(S(=O)(=O)N3CCOCC3)cc21	i	0	0	1	104	x	x	x
O=C1CCC(C(=O)OC(C(=O)c2c[nH]c3ccccc23)c2ccccc2)=NN1 (configuration not stated)	i	9.9*	-11	0	100	24*	4	9
CC(=O)Nc1ccc(S(=O)(=O)N2CCC(Oc3ccc(-n4cnnn4)cc3)CC2)cc1	i	6.0*	5	-5	98	15*	6	5
COc1cc(CNc2ncnc3c2[nH]c2ccc(C)cc23)cc(OC)c1	i	75*	6	8	94	84*	7	80*
Cc1cc(NC(=O)CSCCc2ccncc2)no1	i	0	-8	-4	105	x	x	x
Cc1ccc(NC(=O)/C=N/OCC(=O)NCc2ccccc2Cl)cc1	i	16*	-2	-6	100	29*	-11	12
C(=C\c1ccccc1)/CN1CCN(C(CCc2ccccc2)c2nnnn2-c2ccc3c(c2)OCCO3)CC1 (configuration not stated)	x	0	x	3	x	x	x	x
COC(=O)c1ccc(CSc2nnc(Nc3ccc(C)cc3)s2)o1	i	7.5*	3	-2	108	14*	1	8
N#Cc1c(NC(=O)c2ccc(Cn3cc(Br)cn3)o2)sc2c1CCCCC2	i	0	14	-9	105	x	x	x
COc1ccccc1NS(=O)(=O)c1cccc(NC(=O)Nc2ccc(Cl)cc2)c1	i	51*	6	-6	85	78*	4	103*
COc1ccc(CN2CCN(Cc3c[nH]c4ccccc34)CC2CCO)c(F)c1 (configuration not stated)	i	22*	-6	-10	104	42*	3	14
CCOc1ccccc1NC(=O)COc1cccc(-n2cnnn2)c1	i	0	-4	-1	97	x	x	x
CCOc1ccc(S(=O)(=O)c2c[nH]c3ccccc3c2=O)cc1	i	13*	-134	-3	93	24*	1	6
